Screens: PubChem, several laboratories
SMARCA2 activ: increases SMARCA2 function in MMTV reporter cells; hit rate 1% among 370,000; AID 652017; activation, % at 9.1 µM; MG213 cells, MMTV-luciferase reporter, dexamethasone, overnight; in the data active = activation above about 7.8%;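 note: 0% = vehicle wells and 100% = reference activator wells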
esBAF inh: SWI/SNF esBAF complex inhibition | mouse ES cells, Bmi1-luciferase knock-in reporter, 24 h; 100% = twice the neutral-well signal | reporter increase, % at 12.5 µM | hit rate 2% among 350,000 | AID 602393; in the data active = activation above about 40%;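 note: 0% = median of the plate's neutral control wells and 100% = double that signal; a rise in the Bmi1 reporter signal indicates esBAF inhibition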
ASAP1 GAP inh: inhibitors of human ASAP1 ArfGAP activity; Q9ULH1; hit rate 0.19% among 360,000; inhibition, % at 16.5 µM; ASAP1-stimulated ARF1 GTP hydrolysis, GDP FP detection; in the data active = inhibition above about 25%;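 note: 0% = vehicle with enzyme and substrate and 100% = no enzyme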
Target sequence (Q9ULH1 325-724 limits assumed): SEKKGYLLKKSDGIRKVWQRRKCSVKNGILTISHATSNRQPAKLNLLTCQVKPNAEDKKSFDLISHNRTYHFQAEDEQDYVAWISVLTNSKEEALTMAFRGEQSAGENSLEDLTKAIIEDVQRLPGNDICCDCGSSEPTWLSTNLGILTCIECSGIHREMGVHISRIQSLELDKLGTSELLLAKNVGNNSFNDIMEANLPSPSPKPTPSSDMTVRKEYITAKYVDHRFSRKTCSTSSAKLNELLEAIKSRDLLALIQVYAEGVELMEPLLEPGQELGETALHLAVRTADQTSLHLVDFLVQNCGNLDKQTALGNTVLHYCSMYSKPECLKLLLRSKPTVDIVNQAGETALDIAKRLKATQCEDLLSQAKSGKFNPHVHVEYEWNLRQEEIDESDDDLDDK
ARFGAP1 inhibitor: rat ARFGAP1 inhibition | inhibition, % at 16.5 µM | Arfgap1-stimulated ARF1 GTP hydrolysis, GDP FP detection | hit rate 0.26% among 360,000 | AID 651572;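 active = inhibition above a per-plate limit, mean inhibition of low control wells plus 3 SD, cut at about 25% in these data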;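 note: 0% = DMSO wells with enzyme and 100% = wells lacking Arfgap1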
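Material – truncated rat Arfgap1 GAP domain · Buffer or medium – HEPES-based buffer, pH 7.5 · Reagent – human ARF1(Δ1-17)-GTP substrate · Dosing – 16.5 µM single point, 1.26% DMSO · Schedule – GTP hydrolysis reaction 2 h at 25 °C · Technique – GDP detection by fluorescence polarization · Benchmarks – No-Arfgap1 wells (100%) versus DMSO full-reaction wells (0%) · Repeats – single replicate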
Active calls of the source: *; nt = not tested or not shown. This is a sample that favours compounds with a hit; in the whole collection about 2.6% have one here.

SMILES | SMARCA2 activ | esBAF inh | ASAP1 GAP inh | ARFGAP1 inhibitor
CC(=O)NCc1ccc(-c2csc(-c3cccs3)n2)cc1 | 5.5 | 53.1* | 1.3 | -4.2
N#C/C(=C\c1ccc[nH]1)C(=O)Nc1ccccc1F | 1.9 | 71.5* | 2.8 | 8.0
COC(=O)C(Cc1c[nH]c2ccccc12)NC(=O)c1ccc2nc[nH]c2c1 (configuration not stated) | 1.6 | 77.2* | -8.3 | 2.7
COc1ccc(CN(C)C[C@@H]2Oc3ccc(NS(=O)(=O)c4ccc(C)cc4)cc3C(=O)N([C@@H](C)CO)C[C@@H]2C)cc1 | nt | 1.6 | nt | nt
O=C(CCC1CCCN(C(=O)c2cc3ccccc3o2)C1)NCc1ccc(F)c(F)c1 (configuration not stated) | 1.1 | 56.3* | 9.9 | 7.1
C[C@@H](CO)NC(=O)c1ccc2c3n(nc2c1)-c1ccc(Cl)cc1CO3 | 4.8 | 81.4* | 11.3 | -3.0
Cn1cccc1C(=O)NCCc1ccccc1 | 5.9 | -14.0 | -9.7 | -6.4
Cc1noc(C)c1NC(=O)N(C)C[C@@H]1Oc2c(NC(=O)Nc3ccc(F)cc3)cccc2C(=O)N([C@@H](C)CO)C[C@H]1C | nt | -0.9 | nt | nt
N#CCc1ccc(NC(=O)c2ccc(CN3CCc4ccccc4C3)cc2)cc1 | -3.0 | 17.5 | 8.5 | 6.8
CCOC(=O)c1cnn(-c2ccc(C)cc2)c1N | 0.1 | 56.1* | -2.3 | 2.3
COc1ccc(CCN2CCCC(CN(C)C(=O)c3cc(C)oc3C)C2)cc1 (configuration not stated) | 7.8* | 72.1* | -6.2 | 6.6
CO[C@H]1CN(C)C(=O)c2cc(NC(=O)c3ccc(F)cc3)ccc2OC[C@H](C)N(C(=O)CC2CC2)C[C@H]1C | nt | 3.8 | nt | nt
COc1ccc(NC(=O)Nc2ccc(N(C)C)cc2)cc1 | 1.3 | 19.5 | 2.9 | 9.3
O=C(Nc1ccccc1)Nc1ccc2snnc2c1 | 1.6 | 31.7 | 18.8 | -3.9
O=C(CNc1cccc(F)c1)N1CCc2ccccc2C1 | 5.3 | 51.4* | 1.4 | 9.2
COc1ccc(C)cc1NC(=O)c1cc2ccccc2o1 | 2.6 | 8.2 | -0.6 | 6.8
C[C@H](CO)N1C[C@H](C)[C@@H](CN(C)C(=O)c2ccccn2)Oc2cc(C#CC3CC3)ccc2S1(=O)=O | nt | -0.9 | nt | nt
S=C(NCC1CCCO1)Nc1ccc(Cl)cc1 (configuration not stated) | -0.2 | nt | -6.4 | -0.1
CC(C)[C@@H](CO)NC(=O)c1ccc2c3n(nc2c1)-c1ccc(Cl)cc1CO3 | 5.3 | 59.1* | -3.8 | 9.7
Cc1cc(Br)cc(C)c1OCC(=O)NNC(=O)c1cccs1 | -0.1 | 3.7 | -9.5 | 11.6
CCOc1ccc(-c2cc(C(=O)Nc3ccc(F)cc3)[nH]n2)c(C)c1 | 6.4 | 65.1* | 2.0 | -4.3
O=C(NCCc1ccc(F)cc1)c1cccs1 | 5.9 | 64.7* | -10.1 | -7.1
CCCNC(=O)C[C@@H]1CC[C@@H]2[C@H](COc3ccc(NC(=O)c4cccc(C(F)(F)F)c4)cc3C(=O)N2C)O1 | nt | 2.2 | nt | nt
CC(C)c1ccc2c(c1)C(c1ccc(N3CCOCC3)cc1)=NNC(c1cccs1)=N2 | 5.0 | 65.2* | -1.4 | 3.2
CC(C)NC(=O)Nc1ccc2c(c1)C(=O)N([C@@H](C)CO)C[C@@H](C)[C@@H](CN(C)C(=O)Nc1ccccc1)O2 | nt | -1.6 | nt | nt
SMILES | SMARCA2 activ | esBAF inh | ASAP1 GAP inh | ARFGAP1 inhibitor
O=C(OCC(=O)c1ccc[nH]1)c1ccc(Br)cc1 | 0.7 | -9.3 | -5.2 | -2.4
O=C(Nc1cccc(-c2ccc(N3CCCCC3)nn2)c1)c1ccc(Br)o1 | 7.9* | -8.4 | 13.7 | 15.4
CN1C(=O)c2cc(NC(=O)Cc3cccs3)ccc2OC[C@@H]2O[C@H](CC(=O)NCCc3ccncc3)CC[C@@H]21 | nt | -6.7 | nt | nt
COc1ccc(-c2cn3c(C)c(C(=O)Nc4cccc(C)n4)sc3n2)cc1 | 2.7 | 55.2* | 1.4 | 3.6
CC[n+]1c(C)cc2c(sc3ccccc32)c1C | -4.9 | nt | -3.9 | -2.1
Cc1ccc(NC(=O)Nc2ccc3c(c2)C(=O)N(C)[C@@H]2CC[C@H](CC(=O)O)O[C@H]2CO3)cc1 | nt | 6.7 | nt | nt
CN(C)CC(=O)N[C@H]1CC[C@@H](CCn2cc(C3CCCCC3)nn2)O[C@@H]1CO | nt | 0.4 | nt | nt
O=c1c2sc(-c3ccccc3)cc2nc2n1CCCCC2 | 4.3 | nt | -6.2 | -2.0
Cc1ccc(N2CN=C(c3ccccc3)NC2=S)cc1 | 2.4 | 56.9* | 1.6 | 10.6
O=C(Nc1ccccc1)N1CCc2ccccc2C1 | 7.7 | 44.5* | -1.8 | 0.4
CCCNC(=O)N1C[C@H](O)COC[C@H]2O[C@H](CC(=O)N3CCCCC3)CC[C@@H]21 | nt | -5.6 | nt | nt
Cc1cc(Br)ccc1OCC(=O)NNC(=O)CCc1ccccc1 | -1.9 | 3.4 | -2.7 | -3.3
